This note sets out measurements from ChEMBL document CHEMBL1124227, “Effects of sulfur-containing analogues of stearic acid on growth and fatty acid biosynthesis in the protozoan Crithidia fasciculata” (J Med Chem, 1988).

Holding throughout (format): functional, organism-based
Experiment [1] has as its system Crithidia fasciculata. Kind of experiment: The compound was tested for 50% growth inhibition against Crithidia fasciculata. The following applies: read-out: I50. The gist of the method: (§1)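 Cultures were set up in 50 mL growth medium with the analogue added and inoculated with about 1 × 10⁷ C. fasciculata. Duplicate flasks were run at each of 3–6 concentrations, with duplicate controls. Flasks were shaken at 25 °C, and growth was followed as absorbance change at 535 nm against uninoculated medium (1.0 = 7 × 10⁷ organisms/mL). Runs ended when controls reached 6 × 10⁷ to 9 × 10⁷ organisms/mL.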

The test system of experiment [2] is Crithidia fasciculata. As to the kind of experiment: Inhibition of dihydrosterculate synthesis in Crithidia fasciculata. The following applies: read-out: I50. The essentials: (§2)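 C. fasciculata (about 1 × 10⁷ organisms) was inoculated into 50 mL growth medium containing the analogue, using duplicate flasks at 3–6 concentrations plus duplicate untreated controls. Cultures were shaken at 25 °C until controls reached 6 × 10⁷ to 9 × 10⁷ organisms/mL. Harvested cells gave free fatty acids, which were converted to methyl esters. Dihydrosterculate was measured as % of total fatty acids by capillary GC-FID on BP1 and Supelcowax 10 columns.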

In experiment [3] the test system is Crithidia fasciculata. As to the kind of experiment: Inhibition of dihydrosterculate synthesis in Crithidia fasciculata; No inhibition. The essentials:
as §2

Experiment [4] deals with Crithidia fasciculata. Kind of experiment: The compound was tested for 50% growth inhibition against Crithidia fasciculata; No inhibition. The essentials:
as §1

pIC50: −log10 of the molar value.

On to `CCCCCCCCSCCCCCCCCC(=O)NCC(O)CO` (centres undefined), for which the pIC50 in experiment [1] was 4.77; in experiment [2], 4.92.

In the case of `CCCCCCCCCCSCCCCCCC(=O)O`, the pIC50 in experiment [1] was 6.10; in experiment [2], 6.40.

Consider `CCCCCCCCCCCCCCCCCC(=O)NCC(O)CO` (centres undefined), for which the I50 result in experiment [3] and in experiment [4] was “Not Active” in each case.

Regarding `CCCCCCCCCCCCCCCCCC(=O)O` [STEARIC ACID], the I50 result in experiment [3] is recorded as “Not Active”.

For the compound `CCCCCCCC[S+]([O-])CCCCCCCCC(=O)O` (centres undefined), in experiment [3], the I50 entry is “Not Active”. For the same compound, in experiment [1], the pIC50 was less than 4.00.

Take `CCCCCCCCCSCCCCCCCC(=O)NCC(O)CO` (centres undefined): the results for the pIC50 in experiment [1] and in experiment [2] were less than 4.00 and 5.10, respectively.

On to `CCCCCCCCCSCCCCCCCC(=O)O`, for which the pIC50 in experiment [1] is less than 4.00; in experiment [2], 6.05.

Turning to `CCCCCCCCSCCCCCCCCC(=O)O`, the pIC50 in experiment [1] was 5.00; in experiment [2], 5.40.

For `CCCCCCCCC[S+]([O-])CCCCCCCC(=O)O` (centres undefined), in experiment [3], the I50 entry was “Not Active”. For the same compound, the pIC50 in experiment [1] is less than 4.00.

Turning to `CCCCCCCSCCCCCCCCCC(=O)O`, the pIC50 in experiment [1] and in experiment [2] was 5.52 in each case.
